Reference: article PMC3020727 (The Journal of Biological Chemistry, 2010)
One block for each substance: values may come before it.

Assays:
RbAp48 [1] = conditions: RbAp48 expressed in a reticulocyte lysate; cited from earlier work
[2] = system: RbAp48 mutants (E126A/E179A; E231A/D248A/N277A/E319A); assay: Pulldown of in vitro translated 35S-labeled mutant RbAp48 by biotinylated FOG-1-; assay type: binding
In short: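 ³⁵S-labeled RbAp48 mutants made by coupled in vitro transcription/translation in rabbit reticulocyte lysate. About 10 μg biotinylated FOG-1-(1–15) on high-capacity streptavidin beads, in Tris pH 7.4, 300 mm NaCl, 0.5% IGEPAL and EDTA-free protease inhibitor. Lysate (15 μl, plus 45 μl ³⁵S-MTA-1 where stated) with 250 μl beads, 1 h, 4 °C. Bare-bead control; 10% input. Five washes; SDS-PAGE and autoradiography.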

RbAp48 [3] = assay: Binding of MBD3 N-terminal peptide to RbAp48; conditions: data not shown

Substance: FOG-1-(1–15): chemically synthesized peptide, the 15 N-terminal amino acids of FOG-1
interaction with RbAp48 in GST pulldown assays (RbAp48 [1]): can interact
pulldown of E126A/E179A mutant RbAp48 in the presence of MTA-1 ([2]; 45 μl lysate with 35S-labeled MTA-1 added, Fig. 5B lane 10): could be recruited

binding to RbAp48 (RbAp48 [3]): does not bind measurably
Substance: MERKRWECPALPQGW [N-terminal peptide derived from MBD3]

Substance: biotinylated FOG-1-(1–15): FOG-1-(1–15) peptide bearing an N-terminal biotin tag, immobilized on streptavidin
pulldown of quadruple-point mutant RbAp48 (Glu-231, Asp-248, Asn-277, Glu-319) ([2]; biotinylated peptide on streptavidin beads, Fig. 5A): disrupts binding
